Laboratory results published in ChEMBL document CHEMBL4765366, “Targeting fungal virulence factor by small molecules: Structure-based discovery of novel secreted aspartic protease 2 (SAP2) inhibitors” (Eur J Med Chem, 2020).
pIC50: −log10 of the molar value. The source made the active and inactive calls. No cut-off for these calls is given here.

Tests used:
[1] = Inhibition of recombinant Candida albicans SAP2 using Dabcyl-Arg-Lys-Pro-Ala-Leu-Phe-Phe-Arg-Leu-Glu (EDANS)-Arg-OH as substrate incubated for 30 mins followed by substrate addition and measured after 30 mins by spectrophotometry
Candida albicans [2] = assay: Inhibition of recombinant Candida albicans SAP2 at 100 uM using Dabcyl-Arg-Lys-Pro-Ala-Leu-Phe-Phe-Arg-Leu-Glu (EDANS)-Arg-OH as substrate incubated for 30 mins followed by substrate addition and measured after 30 mins by spectrophotometry relative to control; settings: time 60.0 min
In short: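 FRET assay with purified expressed C. albicans SAP2 in 50 mM sodium citrate, 50 mM NaCl, pH 4.5. Compound (diluted in DMSO) was preincubated with enzyme 30 min before adding the Dabcyl/EDANS peptide substrate (18.75 μM solution in DMSO). Reaction ran 30 min at 30 °C, then fluorescence was read at ex 340, em 485 nm. Pepstatin A was the positive control.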

Candida albicans [3] = assay: Antifungal activity against azole resistant Candida albicans 0304103 infected in ICR mouse assessed as reduction in fungal burden in kidney at 10 mg/kg, ip administered for 4 days; type: functional, organism-based; settings: time 4.0 day
In short: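 Female ICR mice (20–25 g) were immunosuppressed with cyclophosphamide, 100 mg/kg ip in saline. After 24 h they were infected iv with 0.2 mL of 1×10^5 CFU/mL cells. Starting 24 h after infection, mice (4 per group) received the drug ip once daily for four days; controls received saline or fluconazole 10 mg/kg. Kidneys were homogenized and plated on YPD at 30°C for log10 CFU.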

Candida albicans [4] = assay: Downregulation of SAP2 in azole resistant Candida albicans 0304103 at 64 ug/ml by qRT-PCR analysis; type: functional; settings: dose 64.0 µg/ml
Candida albicans [5] = assay: Antibiofilm activity against azole resistant Candida albicans 0304103 assessed as inhibition of biofilm formation at 64 ug/ml incubated for 24 hrs by XTT-dye based assay relative to control; type: functional
In short: (§1)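 Cell suspensions (1.0 × 10^5 CFU/mL) were adhered for 90 min at 37°C, then rinsed three times with PBS. Compounds were added at a range of concentrations from 2 mg/mL DMSO stocks, with fluconazole as the positive control. Plates were cultured 24 h at 37°C, and biofilm was measured semi-quantitatively by XTT reduction.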

Candida tropicalis [6] = assay: Antibiofilm activity against azole resistant Candida tropicalis 10186 assessed as inhibition of biofilm formation incubated for 24 hrs by XTT-dye based assay; type: functional, organism-based; settings: dose 4-64 µg/ml; in short: as §1
Candida tropicalis [7] = assay: Antibiofilm activity against azole resistant Candida tropicalis 10186 assessed as inhibition of biofilm formation at 64 ug/ml incubated for 24 hrs by XTT-dye based assay relative to control; type: functional; in short: as §1
Candida albicans [8] = assay: Antibiofilm activity against azole resistant Candida albicans 0304103 assessed as inhibition of biofilm formation incubated for 24 hrs by XTT-dye based assay; type: functional, organism-based; settings: dose 4-64 µg/ml; in short: as §1

Compound	pIC50 [1]	inhibition (Candida albicans [2]) [%]	also measured
O=C(O)COc1ccc(/C=C2\C(=O)N(c3ccc(Cl)cc3)N=C2c2ccccc2)cc1	4.89	96	–
Cc1ccc(-c2ccc3c(c2)N(Cc2ccc(F)cc2)C(=O)/C3=C/c2ccc(OCC(=O)O)cc2OCC(=O)O)cc1	–	58	–
O=C(O)COc1ccc(/C=C2\C(=O)N(c3ccc(F)cc3)N=C2c2ccccc2)cc1	4.40	71	–
OC(Cn1cncn1)(Cn1cncn1)c1ccc(F)cc1F	–	–	Activity (Candida albicans [3]): Active
O=C(O)COc1ccc(/C=C2\C(=O)N(c3ccc(F)cc3)N=C2c2ccccc2)cc1OCC(=O)O	4.47	83	–
CN(C)c1ccc(/C=C2\C(=O)N(c3ccccc3)N=C2c2ccccc2)cc1	–	11	–
COc1ccc(N2N=C(c3ccccc3)/C(=C/c3ccccc3OCC(=O)O)C2=O)cc1	4.15	64	–
O=C(O)COc1ccc(/C=C2\C(=O)N(c3ccc(F)cc3)N=C2c2ccccc2)c(OCC(=O)O)c1	4.75	93	–
CC(C)CC(=O)N[C@H](C(=O)N[C@H](C(=O)N[C@@H](CC(C)C)[C@@H](O)CC(=O)N[C@@H](C)C(=O)N[C@@H](CC(C)C)[C@@H](O)CC(=O)O)C(C)C)C(C)C [PEPSTATIN]	7.66	100	–
O=C(O)COc1ccc(/C=C2\C(=O)N(c3ccc(Cl)cc3)N=C2c2ccccc2)cc1OCC(=O)O	4.33	70	–
Cc1ccc(N2N=C(c3ccccc3)/C(=C/c3ccc(OCC(=O)O)cc3OCC(=O)O)C2=O)cc1	4.87	99	–
O=C1/C(=C\c2ccc(Br)cc2)C(c2ccccc2)=NN1c1ccccc1	–	10	–
CC(=O)c1ccc(CN2C(=O)/C(=C/c3ccc(OCC(=O)O)cc3OCC(=O)O)c3ccc(-c4ccc(C)cc4)cc32)cc1	–	90	Activity (Candida albicans [4]): Active
Cc1ccc(CN2C(=O)/C(=C\c3ccc(OCC(=O)O)cc3OCC(=O)O)N(Cc3ccc(C)cc3)C2=O)cc1	4.62	91	–
O=C(O)COc1ccc(/C=C2\C(=O)N(c3cccc(Cl)c3)N=C2c2ccccc2)cc1	4.58	90	–
Cc1ccc(-c2ccc3c(c2)N(Cc2ccc(Cl)cc2)C(=O)/C3=C/c2ccc(OCC(=O)O)cc2OCC(=O)O)cc1	–	100	inhibition at 64 µg/mL (Candida albicans [5]): > 50%; inhibition (Candida tropicalis [6]): Dose-dependent effect; inhibition at 64 µg/mL (Candida tropicalis [7]): > 50%; inhibition (Candida albicans [8]): Dose-dependent effect; Activity (Candida albicans [4]): Active
O=C(O)COc1ccc(/C=C2\C(=O)N(c3ccccc3)N=C2c2ccccc2)cc1OCC(=O)O	4.73	86	–
O=C(O)COc1ccccc1/C=C1\C(=O)N(c2cccc(Cl)c2)N=C1c1ccccc1	4.26	70	–
Cc1ccc(N2N=C(c3ccccc3)/C(=C/c3ccc(OCC(=O)O)cc3)C2=O)cc1	4.67	93	–
Cc1ccc(N2N=C(c3ccccc3)/C(=C/c3ccccc3OCC(=O)O)C2=O)cc1	4.14	63	–
O=C(O)COc1ccc(/C=C2\C(=O)N(c3ccccc3)N=C2c2ccccc2)cc1	4.74	94	–
O=C1/C(=C\c2ccc(O)cc2)C(c2ccccc2)=NN1c1ccccc1	–	12	–

Compound	pIC50 [1]	inhibition (Candida albicans [2]) [%]	also measured
CCOc1ccc(/C=C2\C(=O)N(c3ccccc3)N=C2c2ccccc2)cc1	–	5	–
O=C(O)COc1ccccc1/C=C1\C(=O)N(c2ccc(F)cc2)N=C1c1ccccc1	–	46	–
O=C(O)COc1ccc(/C=C2\C(=O)N(c3cccc(Cl)c3)N=C2c2ccccc2)c(OCC(=O)O)c1	4.94	99	–
O=C(O)COc1ccccc1/C=C1\C(=O)N(c2ccccc2)N=C1c1ccccc1	4.21	68	–
Cc1ccc(CN2C(=O)C(=Cc3ccc(OCC(=O)O)cc3OCC(=O)O)C(=O)N2Cc2ccc(C)cc2)cc1	4.76	94	–
COc1ccc(N2N=C(c3ccccc3)/C(=C/c3ccc(OCC(=O)O)cc3)C2=O)cc1	4.69	95	–
COc1ccc(N2N=C(c3ccccc3)/C(=C/c3ccc(OCC(=O)O)cc3OCC(=O)O)C2=O)cc1	4.80	94	–
COc1ccc(CN2C(=O)/C(=C/c3ccc(OCC(=O)O)cc3OCC(=O)O)c3ccc(-c4ccc(C)cc4)cc32)cc1	–	29	–
COc1cc([C@H]2C(C(=O)c3ccc([N+](=O)[O-])cc3)=C(O)C(=O)N2CCCCCC(=O)O)ccc1O	4.19	–	–
O=C(O)COc1ccc(/C=C2\C(=O)N(c3ccccc3)N=C2c2ccccc2)c(OCC(=O)O)c1	5.00	99	–
O=C(O)COc1ccc(/C=C2\C(=O)N(c3ccc(F)cc3F)N=C2c2ccccc2)c(OCC(=O)O)c1	4.49	86	–
O=C(O)COc1ccc(/C=C2\C(=O)N(c3cccc(Cl)c3)N=C2c2ccccc2)cc1OCC(=O)O	4.64	82	–
O=C(O)COc1ccc(/C=C2\C(=O)N(c3ccc(Cl)cc3)N=C2c2ccccc2)c(OCC(=O)O)c1	4.97	99	–
Cc1ccc(N2N=C(c3ccccc3)/C(=C/c3ccc(OCC(=O)O)c(OCC(=O)O)c3)C2=O)cc1	4.65	85	–
CCc1ccc(/C=C2\C(=O)N(c3ccccc3)N=C2c2ccccc2)cc1	–	7	–
O=C(O)COc1ccccc1/C=C1\C(=O)N(c2ccc(Cl)cc2)N=C1c1ccccc1	4.12	60	–
Cc1ccc(-c2ccc3c(c2)N(Cc2ccc(C(F)(F)F)cc2)C(=O)/C3=C/c2ccc(OCC(=O)O)cc2OCC(=O)O)cc1	–	100	inhibition (Candida tropicalis [6]): Dose-dependent effect; inhibition at 64 µg/mL (Candida tropicalis [7]): > 50%; inhibition (Candida albicans [8]): Dose-dependent effect; Activity (Candida albicans [4]): Active
Cc1ccc(-c2ccc3c(c2)N(Cc2ccc(S(C)(=O)=O)cc2)C(=O)/C3=C/c2ccc(OCC(=O)O)cc2OCC(=O)O)cc1	–	100	inhibition (Candida tropicalis [6]): Dose-dependent effect; inhibition (Candida albicans [8]): Dose-dependent effect
CCn1cc(/C=C(\NC(=O)c2ccccc2OC)C(=O)NCCO)c2ccccc21	4.34	–	–
Cc1ccc(-c2ccc3c(c2)N(Cc2ccc(C#N)cc2)C(=O)/C3=C/c2ccc(OCC(=O)O)cc2OCC(=O)O)cc1	–	100	inhibition at 64 µg/mL (Candida albicans [5]): > 50%; inhibition (Candida tropicalis [6]): Dose-dependent effect; inhibition (Candida albicans [8]): Dose-dependent effect; Activity (Candida albicans [4]): Active
COc1ccc(N2N=C(c3ccccc3)/C(=C/c3ccc(OCC(=O)O)c(OCC(=O)O)c3)C2=O)cc1	4.67	88	–
